Only a selection was taken, and hits are over-represented in it overall.
Ab BasE inh – BasE siderophore biosynthesis inhibition | purified BasE, fluorescence polarization binding displacement | inhibition, % (test concentration not listed) | actives 0.1% (n = 84,000); in the data active = inhibition above about 25%, passing the limit was not always enough;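 also: 0% = negative plate control signal and 100% = positive plate control signal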
LANA-nucl inh – inhibitors of KSHV LANA binding to nucleosomes | actives 0.3% (n = 51,000) | AID 720717 | FITC-LANA1-23 / chicken nucleosome fluorescence polarization; stronger effect = lower value | z-score (test concentration not listed);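 active = both repeat wells score below -2 in polarization z-score versus plate sample wells, excluding overly bright wells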
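test system = FITC-LANA peptide and chicken nucleosomes | amount = 240 nM purified chicken nucleosomes (480 nM peptide binding sites), final | reagent = 50 nM FITC-LANA1-23 probe | medium = TEN-BT buffer, pH 7.5 | doses = single compound addition by pin transfer, 100 nL per well | timing = 10–45 min, room temperature | detection = fluorescence polarization | repeats = duplicate plates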
Active calls of the source: *; x = no result given; ! = a repeat was not active.

SMILES	Ab BasE inh	LANA-nucl inh
CN1CCc2cc3c(c4c2C1Cc1ccccc1-4)OCO3 (stereo not drawn)	22	-3.2*
CC[C@@]1(O)C[C@H](O[C@H]2C[C@H](N(C)C)[C@H](O)[C@H](C)O2)c2c(cc3c(c2O)C(=O)c2c(O)cccc2C3=O)[C@H]1C(=O)OC	-2	2.2
CCN(CC(=O)c1ccc(C#N)cc1)C1CCCCC1	3	x
CC[C@@]1(O)C(=O)OCc2c1cc1n(c2=O)Cc2cc3c(O)cccc3nc2-1	9	-3.1*!
CCOc1cc(C=C2C(=O)N(C)C(=S)N(C)C2=O)ccc1OC(C)C(=O)O (stereo not drawn)	2	0.22
N#Cc1c(N)[n+]([O-])c2ccccc2[n+]1[O-]	1	-8.3*
CC(Cc1ccccc1)[n+]1cc(N)on1 (stereo not drawn)	2	x
NC(N)=NOCC[C@@H](N)C(=O)O	0	-0.55
C=C(C)C1CC=C(CN(C)C2CCN(C)CC2)CC1 (stereo not drawn)	0	-0.27
O=S(=O)(c1ccc(O)cc1)c1ccc(O)cc1	66*	x
CC12CN3CC(C)(C1O)C(O)C(C)(C3)C2O (stereo not drawn)	1	x
CC12NC(=O)CN1CCc1ccccc12 (stereo not drawn)	5	-0.11
CN(C)C(=O)Oc1ccc2ccc(OC(=O)N(C)C)cc2c1	3	0.12
CCOc1cc(C=C2C(=O)NC(=O)NC2=O)cc(Cl)c1O	1	-2.4*
Cc1nn(CC(C)C)c(Cl)c1C(=O)NC1CC1	0	x
C=CCN1C(=O)/C(=C/c2ccco2)C(=O)NC1=S	9	0.37
N#CC(C#N)=Cc1ccc(-c2ccccc2)o1	-26	-4.7*
CC[n+]1c(-c2ccccc2)c2cc(N)ccc2c2ccc(N)cc21	4	-6*
C1=CCC2CC=CC(C1)N2 (stereo not drawn)	1	-0.65
CC[C@@]1(O)C(=O)OCc2c1cc1n(c2=O)Cc2cc3ccccc3nc2-1	-3	0.017
O=C1NC(=O)C(=Cc2cn(Cc3ccccc3)c3ccccc23)C(=O)N1	3	x

Assay outcomes deposited in PubChem by ICCB-Longwood Screening Facility, Harvard Medical School.
